Screens from PubChem.
KCNK3 inh: human KCNK3 channel inhibitors, primary screen, CHO cells, FluxOR thallium flux, B-score | Potassium channel subfamily K member 3 (Homo sapiens), O14649 | FluxOR fluorescence; hits give low values | B-score at 10 µM | 340,000 tested, 0.84% active;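 active = B-score under library mean minus 4 SD, starting fluorescence ratio at most library mean plus 5 SD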;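 note: more negative B-score means stronger inhibition of thallium flux through KCNK3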
KCNK9 block: KCNK9 potassium channel inhibitors, primary screen, HEK293 cells, thallium flux; FluxOR thallium flux fluorescence; hits give low values; AID 488922, 2010; B-score at 10 µM; 310,000 tested, 1.2% active;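 active = ratio B-score over 3 SD below the library mean, with starting fluorescence within 5 SD of its mean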;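 note: negative B-score means less thallium flux so channel inhibition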
hERG rescue: hERG rescue from dofetilide block, primary screen, cell-based, CHO-hERG, FluxOR thallium flux, dofetilide IC70; Voltage-gated inwardly rectifying potassium channel KCNH2 (Homo sapiens), Q12809; activation (rescue from dofetilide block), less the hit threshold, % at 10 µM; 310,000 tested, 0.51% active; dofetilide IC70 present;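 active = activation above the mean of controls blocked by dofetilide plus 5 SD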;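 note: thallium influx through hERG after potassium depolarization seen as dye fluorescence rise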
KCNQ1 block: inhibitors of human KCNQ1 channel, primary screen, cell-based, thallium flux, high-throughput; Potassium voltage-gated channel subfamily KQT member 1 (Homo sapiens), P51787; CHO-K1 KCNQ1, FluxOR thallium flux fluorescence; hits give high values; B-score at 10 µM; 310,000 tested, 1.3% active;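 active = compounds whose thallium flux B-score, printed positive for inhibition, exceeds three library SD while starting fluorescence stays within three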;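 note: channel opened by potassium depolarization with thallium stimulus after 20 min compound exposure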
Target sequence (P51787 whole entry, looked up): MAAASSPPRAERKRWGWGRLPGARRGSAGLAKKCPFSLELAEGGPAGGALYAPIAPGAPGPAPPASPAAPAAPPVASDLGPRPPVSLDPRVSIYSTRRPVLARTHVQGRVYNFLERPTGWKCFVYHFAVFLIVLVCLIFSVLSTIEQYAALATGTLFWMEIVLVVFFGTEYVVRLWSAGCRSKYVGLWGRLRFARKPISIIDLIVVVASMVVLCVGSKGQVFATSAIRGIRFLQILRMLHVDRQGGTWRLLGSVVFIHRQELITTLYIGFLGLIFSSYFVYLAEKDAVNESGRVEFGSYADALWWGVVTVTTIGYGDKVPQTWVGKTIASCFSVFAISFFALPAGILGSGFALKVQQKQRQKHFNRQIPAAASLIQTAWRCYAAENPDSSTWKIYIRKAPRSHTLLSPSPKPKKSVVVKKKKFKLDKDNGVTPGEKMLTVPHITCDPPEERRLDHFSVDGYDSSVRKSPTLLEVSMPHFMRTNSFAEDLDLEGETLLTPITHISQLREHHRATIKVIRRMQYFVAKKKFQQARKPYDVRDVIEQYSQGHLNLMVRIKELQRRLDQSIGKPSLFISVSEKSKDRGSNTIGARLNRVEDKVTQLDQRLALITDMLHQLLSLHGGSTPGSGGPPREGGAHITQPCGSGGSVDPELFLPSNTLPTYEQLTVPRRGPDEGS
KCNQ1 act: potentiators or activators of KCNQ1 channel, primary screen, cell-based, thallium flux, high-throughput; B-score at 10 µM; AID 2648, 2010; 310,000 tested, 0.35% active; CHO-K1 KCNQ1, thallium flux FluxOR fluorescence; hits give high values;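 active = fluorescence ratio B-score, a plate-corrected score, at least three library SD, with initial intensity B-score within 5 SD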
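Test system: CHO-K1 cells stably expressing KCNQ1 / Medium: assay buffer / Also added: depolarizing K+/Tl+ stimulus, K2SO4 and Tl2SO4 each 12.5 mM in 5x stock / Incubation: 90 min dye loading and 20 min compound exposure, both at room temperature / Signal: thallium influx via FluxOR fluorescence, kinetic imaging / Evaluation: B score of baseline-normalized fluorescence ratio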
* marks the source's active call; other numbers are inactive results; i = inactive; nt = not tested or not shown. Sampled rows, rich in hits. Any-hit rate of the full collection: about 3.1%.

SMILES | KCNK3 inh | KCNK9 block | hERG rescue | KCNQ1 block | KCNQ1 act
Cc1ccc(C(C)C)c(OCC(=O)OCc2c(C)noc2C)c1 | i | -7.4* | -7 | i | i
CCN(CC)CCN1C(=O)c2ccccc2NC1c1ccccc1F (stereo not given) | i | i | 5.1* | i | i
Cc1sc2ncnc(NCC(O)c3ccc([N+](=O)[O-])cc3)c2c1C (stereo not given) | i | i | -15 | 9* | i
CC(=O)Nc1ccc(NS(=O)(=O)c2ccc(C)cc2)c([N+](=O)[O-])c1 | i | i | -4 | i | i
CCNc1ccc2noc3c2c1C(=O)c1ccccc1-3 | i | i | -30 | 6* | i
C[C@@H]1CN([C@@H](C)CO)C(=O)c2cccc(NC(=O)Nc3ccc4c(c3)OCO4)c2O[C@H]1CN(C)S(=O)(=O)c1cn(C)cn1 | i | nt | nt | nt | nt
CCCC[C@@H]1C[C@H]1[C@@H](NC(=O)c1cccs1)c1ccc(C(F)(F)F)cc1 | nt | -7.3* | -15 | i | i
CC(C)n1nc(C(=O)Nc2nc3ccc(S(C)(=O)=O)cc3s2)c2ccccc2c1=O | i | i | -10 | i | i
Cc1cc(-c2nn(-c3ccccc3F)cc2CNCCc2cnccn2)c(C)s1 | i | i | -14 | i | i
Cc1ccc(Oc2cc(NC(=O)CCCn3nc([N+](=O)[O-])c(Cl)c3C)cc([N+](=O)[O-])c2)cc1 | i | i | -13 | 7* | i
COc1ccc(Nc2cc(C)c3cc([N+](=O)[O-])ccc3n2)cc1 | i | i | -3 | i | i
CCOC(=O)N/N=C/c1cc(C)n(-c2ccccc2)c1C | i | i | -15 | i | i
O=C(NC(=S)Nc1ccc(N2CCCCC2)cc1)c1cccs1 | i | i | -4 | i | 9*
O=Cc1ccc(-c2cc(Cl)ccc2Cl)[nH]1 | i | -6.7* | -1 | i | i
Cc1cc(=O)oc2cc(OC(C(=O)O)c3ccccc3)ccc12 (stereo not given) | i | i | 6.7* | i | i
Cc1nn(C)cc1CN(C)Cc1c(C(=O)N(C)Cc2ccccc2)nc2ccccn12 | i | i | 6.5* | i | i
O=C(O)CCSc1ncnc2sc(-c3ccccc3)cc12 | i | i | 6.6* | i | 14*
C/C(=N\NC(=O)c1nnn(-c2nonc2N)c1CN(C)c1ccccc1)c1ccccn1 | i | -7.6* | -10 | i | i
C=CCNc1nc(Nc2ccc([N+](=O)[O-])cc2)nc(OC)n1 | i | i | -7 | i | i
Cc1cc(C(=O)OC(C(=O)Nc2cccc(C(F)(F)F)c2)c2ccccc2)c(C)o1 (stereo not given) | i | i | -5 | 9* | i
CCCNCC1C(Oc2ccc(Cl)cc2Cl)C(=O)N1c1cccc(C)c1C (stereo not given) | i | -6.7* | -19 | i | i
COC(=O)c1cn(NC(=O)CC2CCCCC2)c(=O)c2ccccc12 | i | i | -3 | i | i
CN(C)Cc1nc2ccccc2c(=O)n1Cc1nc(-c2cccc([N+](=O)[O-])c2)cs1 | i | -7.6* | -13 | i | i
CCc1c(C)sc(NC(=O)c2cccs2)c1C(=O)OC(C)C | i | -6.6* | -10 | i | i
O=C(Nc1ccc(Cl)cc1)Nn1cnnc1 | i | i | 5.7* | i | i
SMILES | KCNK3 inh | KCNK9 block | hERG rescue | KCNQ1 block | KCNQ1 act
CCCCCCCCc1nc(SC(C)C(=O)O)n[nH]1 (stereo not given) | i | i | -15 | i | i
CSc1nc(N)nc(SCC(=O)C23CC4CC(CC(C4)C2)C3)c1C#N | i | -7.5* | -16 | i | i
CCCC1=NN2C(=N)/C(=C\c3cc(C)n(Cc4ccccc4)c3C)C(=O)N=C2S1 | i | i | -4 | i | i
CCCCOC(=O)c1ccc(NC(=S)NC(=O)c2c(Cl)cnn2CC)cc1 | i | i | 0 | i | 75*
Cc1ccc(C(C(=O)NC(C)(C)C)N(Cc2cccnc2)C(=O)C(=O)NC2CCCCC2)o1 (stereo not given) | i | i | 33* | i | i
CCCCN(CC)C(=O)CSc1nc2c(sc(=S)n2-c2ccc(OCC)cc2)c(=O)[nH]1 | i | i | -19 | 8* | i
O=c1[nH][nH]c2cc([N+](=O)[O-])ccc12 | i | nt | nt | nt | nt
CCN1c2ccccc2-c2nc3ccccc3n2C1c1ccncc1 (stereo not given) | i | i | -10 | i | i
O=Cc1ccc([B-](F)(F)F)s1 | i | nt | nt | nt | nt
Cc1cccc(NC(=O)CSc2nc(C)c(Cc3ccccc3)c(=O)[nH]2)c1C | nt | i | -4 | i | i
O=C(c1cccc(Cl)c1)N1CCC2CC1c1cc(N3CCOCC3)ccc12 (stereo not given) | i | nt | nt | nt | nt
COc1ccc2oc(C(=O)Nc3ccc(N4CCOCC4)cc3)c(C)c2c1 | i | i | -13 | i | i
Cc1cc2c(=O)n(C)c(SCC(=O)Nc3ccc(F)cc3)nc2s1 | i | nt | nt | nt | nt
C=CCN(c1nc(C)cc(OC)n1)S(=O)(=O)c1ccc(C)cc1 | i | i | -7 | i | i
Cc1cc(C)nc(CCNC(=O)c2cc(COc3ccc(F)cc3F)on2)n1 | i | i | -11 | i | i
CCC(C)n1c(=S)[nH]c2ccccc2c1=O (stereo not given) | i | i | 14* | i | 14*
COc1ccccc1OCC(=O)NNC(=O)C1CCN(c2ncnc3sc(C)c(C)c23)CC1 | i | nt | nt | nt | nt
Cc1ccc(C)c(NC(=O)CN(C)C(=O)c2oc3c(Cl)cccc3c2C)c1 | i | i | -11 | i | i
CCN(CC)S(=O)(=O)c1cccc(-c2nnc(SCCCC(=O)c3ccc(F)cc3)o2)c1 | i | i | -12 | i | i
CC(C)CC(C(=O)Nc1cccc(O)c1)N1C(=O)c2ccccc2C1=O (stereo not given) | i | i | -2 | i | i
CN(C)S(=O)(=O)c1ccc(Cl)c(-c2nnc3n2CCCCC3)c1 | i | i | -9 | i | i
CSC1=NSC2=NC(=O)/C(=C/c3coc4ccc(O)cc4c3=O)C(=N)N12 | i | i | -47 | 9* | i
COc1c(C)cc(C(=O)C2CCCN(C(=O)c3ccoc3)C2)cc1C (stereo not given) | i | i | -12 | i | i
C=CCOc1ccc2c(c1)C(=NO)c1cc(OCC=C)ccc1-2 | i | -7.8* | -1 | i | i
COc1ccc(/C=N/NC(=O)c2cc(C)oc2C)cc1OCc1ccccc1 | i | -6.7* | -11 | i | i
O=C(CCSc1nnc(-c2ccco2)o1)N1CCOCC1 | i | i | 5.7* | i | i
